Measurements taken from ChEMBL document CHEMBL1165942, “Synthesis and anti-inflammatory activity of new arylidene-thiazolidine-2,4-diones as PPARgamma ligands” (Bioorg Med Chem, 2010).

Key:
[1] = molecular target: T1, Peroxisome proliferator-activated receptor gamma (Homo sapiens, UniProt P37231); assay: Displacement of [3H]rosiglitazone from human PPARgamma ligand binding domain expressed in Escherichia coli BL21 after 12 hrs by liquid scintillation counting
T1 sequence (P37231 whole entry): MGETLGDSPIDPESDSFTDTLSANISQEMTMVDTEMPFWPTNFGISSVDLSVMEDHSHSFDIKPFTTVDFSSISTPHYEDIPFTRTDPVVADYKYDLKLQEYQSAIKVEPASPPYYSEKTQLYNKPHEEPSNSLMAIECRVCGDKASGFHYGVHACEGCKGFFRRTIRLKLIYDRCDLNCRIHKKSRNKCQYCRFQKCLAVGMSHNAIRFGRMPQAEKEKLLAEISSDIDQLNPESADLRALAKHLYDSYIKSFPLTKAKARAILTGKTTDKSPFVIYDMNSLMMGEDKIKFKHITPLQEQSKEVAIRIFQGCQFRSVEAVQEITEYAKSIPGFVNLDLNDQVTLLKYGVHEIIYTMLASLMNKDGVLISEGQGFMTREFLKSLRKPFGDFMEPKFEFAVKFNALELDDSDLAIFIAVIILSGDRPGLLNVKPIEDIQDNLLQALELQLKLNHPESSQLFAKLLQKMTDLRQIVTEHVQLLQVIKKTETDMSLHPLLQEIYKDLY
In short: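 His-tagged hPPARγ LBD purified on Co2+ affinity resin, preincubated 12 h at 4 °C with 40 nM [3H]rosiglitazone (50 Ci/mmol) in 10 mM Tris pH 8.0, 50 mM KCl, 10 mM DTT. Unlabeled ligand or DMSO vehicle added, then a further 12 h at 4 °C. Bound and free label separated on Sephadex G-25 and counted by scintillation. Results as % bound vs vehicle; Ki from concentration-dependent displacement.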

Mus musculus = assay: Antiinflammatory activity against carrageenan-induced air pouch inflammation in po dosed mouse assessed as inhibition of leukocyte infiltration administered 1 hr before carrageenan challenge measured after 6 hrs by hemocytometry relative to untreated control

Row | Ki [1] [µM] | SMILES | inhibition (INH) (Mus musculus) [%]
1 | 4 | O=C1S/C(=C\c2ccc(Cl)cc2Cl)C(=O)N1Cc1c(F)cccc1Cl | 41.6
2 |  | O=C1S/C(=C\c2ccc3c(c2)Cc2ccccc2-3)C(=O)N1Cc1cccc(Cl)c1 | 65.2
3 |  | COc1ccc(/C=C2\SC(=O)N(Cc3cccc(Cl)c3)C2=O)cc1 | 42
4 |  | COc1ccc(Br)cc1/C=C1\SC(=O)N(Cc2cccc(Cl)c2)C1=O | 47.4
5 | 43 | CS(=O)(=O)c1ccc(/C=C2\SC(=O)N(Cc3cccc(Cl)c3)C2=O)cc1 | 63.9
6 | 7.3 | CS(=O)(=O)c1ccc(/C=C2\SC(=O)N(Cc3ccccc3Br)C2=O)cc1 | 73.3
7 |  | COc1ccc(/C=C2\SC(=O)N(Cc3cccc(Cl)c3)C2=O)cc1Br | 51.5
8 | 43.6 | O=C1S/C(=C\c2ccc(-c3ccccc3)cc2)C(=O)N1Cc1cccc(Cl)c1 | 67
9 |  | CN(CCOc1ccc(CC2SC(=O)NC2=O)cc1)c1ccccn1 (stereo not drawn) [ROSIGLITAZONE] | 72
